Test results reported in ChEMBL document CHEMBL4011646, “Discovery of a Small-Molecule Inhibitor of Interleukin 15: Pharmacophore-Based Virtual Screening and Hit Optimization” (J Med Chem, 2017).

What was measured:
[1] = Inhibition of recombinant human IL2R/IL2-induced mouse 32D-beta cell proliferation preincubated for 30 mins with protein followed by cell addition measured after 2.5 days by Alamar blue reduction assay
Method in brief: (§1)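 32Dβ cells (IL-2Rβ/γ) were starved 4 h without cytokine, then 1 × 10^4 cells were cultured 2.5 days with 100 pM RLI or 1.5 nM IL-2. The cytokine was preincubated 30 min with fixed or increasing compound concentrations or vehicle (culture medium, DMSO 0.1% final). Alamar blue was added for 6 h at 37 °C, with fluorescence read at ex 560/em 590 nm. Tested in triplicate; IC50 is the mean of ≥2 independent assays.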

[2] = target: IL15-IL15 receptor (Homo sapiens, UniProt P40933); test: Inhibition of IL15R/IL15 interaction in human NK92 cells assessed as reduction of IL15-induced STAT5 phosphorylation preincubated for 30 mins with IL15 followed by cell addition measured after 1 hr by AlphaScreen assay; type: cell-based
IL15-IL15 receptor (Homo sapiens, UniProt P40933), sequence (P40933 whole entry): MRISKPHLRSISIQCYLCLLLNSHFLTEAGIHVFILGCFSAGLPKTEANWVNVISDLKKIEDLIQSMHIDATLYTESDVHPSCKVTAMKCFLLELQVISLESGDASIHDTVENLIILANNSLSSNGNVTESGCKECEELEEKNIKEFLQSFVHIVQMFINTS
IL15-IL15 receptor (Homo sapiens, UniProt P40933), sequence (Q13261 whole entry, further chain): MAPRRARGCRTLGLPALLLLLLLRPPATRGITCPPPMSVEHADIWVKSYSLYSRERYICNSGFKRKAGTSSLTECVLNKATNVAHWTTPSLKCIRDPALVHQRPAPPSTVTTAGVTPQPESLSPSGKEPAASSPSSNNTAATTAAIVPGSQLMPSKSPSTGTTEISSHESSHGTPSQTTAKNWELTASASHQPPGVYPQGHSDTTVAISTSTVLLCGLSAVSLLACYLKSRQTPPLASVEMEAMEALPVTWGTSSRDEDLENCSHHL
Method in brief: (§2)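 NK-92 cells were washed and serum-starved overnight, then 2 × 10^5 cells were stimulated at 37 °C for 1 h with IL-15 (50 pM fixed) or IL-2. The cytokine had been preincubated 30 min with increasing compound concentrations or vehicle (PBS, BSA 0.1%, DMSO 0.6% final). Cells were lysed and p-Stat5 read by AlphaScreen SureFire. Duplicates, ≥3 independent experiments. Result is % reduction of the cytokine p-Stat5 response.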

[3] = Inhibition of IL2R/IL2 interaction in human NK92 cells assessed as reduction IL2-induced STAT5 phosphorylation preincubated for 30 mins with IL2 followed by cell addition measured after 1 hr by AlphaScreen assay; type: cell-based; method in brief: as §2
[4] = target: Interleukin-2 (Homo sapiens, UniProt P60568); test: Binding affinity to recombinant human IL-2 by SPR assay
Interleukin-2, sequence (P60568 whole entry): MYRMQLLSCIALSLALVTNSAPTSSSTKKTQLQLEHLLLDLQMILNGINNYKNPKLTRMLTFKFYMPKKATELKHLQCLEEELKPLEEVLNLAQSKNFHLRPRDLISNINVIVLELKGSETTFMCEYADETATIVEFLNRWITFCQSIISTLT
Method in brief: (§3)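 SPR on a BIAcore 3000 at 25 °C. Recombinant IL-15, RLI or IL-2 was amine-coupled to CM5 chips, and compounds were flowed over at 100 μM or at increasing concentrations (3.125–100 μM) in PBS or 1% or 5% DMSO. Binding was read as the change in RU, and Kd was derived from direct interaction.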

[5] = target: Interleukin-15 (Homo sapiens, UniProt P40933); test: Binding affinity to recombinant human IL-15 by SPR assay; method in brief: as §3
Interleukin-15, sequence (P40933 whole entry, the tested form may be a part): as the sequence (P40933 whole entry) above

[6] = target: IL15-IL15 receptor (Homo sapiens, UniProt P40933+Q13261); test: Inhibition of human IL-15Ralpha-sushi domain/human IL-15-induced mouse 32D-beta cell proliferation preincubated for 30 mins with protein followed by cell addition measured after 2.5 days by Alamar blue reduction assay; method in brief: as §1
IL15-IL15 receptor (Homo sapiens, UniProt P40933+Q13261), sequence (P40933 whole entry, the tested form may be a part): as the sequence (P40933 whole entry) above
IL15-IL15 receptor (Homo sapiens, UniProt P40933+Q13261), sequence (Q13261 whole entry, the tested form may be a part): as the sequence (Q13261 whole entry, further chain) above

Compound	IC50 ([1]; Homo sapiens, read-out: IC50)	IC50 [2]	IC50 [3]	other results
Cn1c(Cc2nn(C)c(=O)c3ccccc23)nnc1SCCCCCCCC(=O)Nc1ccc(I)cc1	0.8 µM			
CCOC(=O)c1ccccc1NC(=O)CSc1nnc(Cc2nn(C)c(=O)c3ccccc23)n1C	30 µM			
COc1ccc(NC(=O)CCCCCCCSc2nnc(Cc3nn(C)c(=O)c4ccccc34)n2C)c(OC)c1	0.9 µM	0.205 µM	0.162 µM	Kd [4]: 27.6 µM; Kd [5]: 19.6 µM
Cn1c(Cc2nn(C)c(=O)c3ccccc23)nnc1SCc1cn(C23CC4CC(CC(C4)C2)C3)nn1	30 µM			
Cn1c(Cc2nn(C)c(=O)c3ccccc23)nnc1SCCCCCCCC(=O)Nc1ccc(N=[N+]=[N-])cc1	1.1 µM	0.1 µM	0.073 µM	Kd [5]: 42.4 µM
Cn1c(Cc2nn(C)c(=O)c3ccccc23)nnc1SCCCCCCCCCCC(=O)Nc1cccc2ccccc12	8.5 µM			
CCOC(=O)c1cccc(NC(=O)CCCCCCCSc2nnc(Cc3nn(C)c(=O)c4ccccc34)n2C)c1	0.6 µM	0.057 µM	0.043 µM	Kd [4]: 23.1 µM; Kd [5]: 21.8 µM
Cn1c(Cc2nn(C)c(=O)c3ccccc23)nnc1SCCCCCCCCCCC(=O)NC12CC3CC(CC(C3)C1)C2	4.9 µM	0.124 µM	0.059 µM	Kd [5]: 16 µM
Cn1c(Cc2nn(C)c(=O)c3ccccc23)nnc1SCC(=O)NC12CC3CC(CC(C3)C1)C2		> 30 µM	> 30 µM	IC50 [1]: Not Active; IC50 [6]: Not Active
CCCOc1ccc(NC(=O)CCCCCCCSc2nnc(Cc3nn(C)c(=O)c4ccccc34)n2C)cc1	0.9 µM	0.04 µM	0.053 µM	Kd [5]: 19 µM
Cn1c(Cc2nn(C)c(=O)c3ccccc23)nnc1SCCCCCC(=O)Nc1ccc(Cl)cc1Cl	9.8 µM			
CCCCCCCCCCSc1nnc(Cc2nn(C)c(=O)c3ccccc23)n1C	10 µM			
CN(C(=O)CCCCCCCSc1nnc(Cc2nn(C)c(=O)c3ccccc23)n1C)c1ccc(Cl)cc1Cl	8.4 µM			
CCOC(=O)c1cccc(NC(=O)CSc2nnc(Cc3nn(C)c(=O)c4ccccc34)n2C)c1				IC50 [1]: Not Active; IC50 [6]: Not Active
Cn1c(Cc2nn(C)c(=O)c3ccccc23)nnc1SCCCCCCCC(=O)Nc1cccc2ccccc12	1.9 µM			
Cn1nc(Cc2nnc(SCCCCCCCC(=O)Nc3ccc(Cl)cc3Cl)o2)c2ccccc2c1=O	0.8 µM			
Cn1c(Cc2nn(C)c(=O)c3ccccc23)nnc1SCc1cn(CCCCC(=O)Nc2ccc(Cl)cc2Cl)nn1	> 30 µM			
Cn1nc(Cc2nnc(SCCCCCCCCCCC(=O)Nc3ccc(Cl)cc3Cl)o2)c2ccccc2c1=O	7.5 µM			
CC(C)COc1ccc(NC(=O)CSc2nnc(Cc3nn(C)c(=O)c4ccccc34)n2C)cc1	30 µM			
Cn1c(Cc2nn(C)c(=O)c3ccccc23)nnc1SCC(=O)Nc1ccccc1C(=O)O				IC50 [1]: Not Active; IC50 [6]: Not Active
Cn1c(Cc2nn(C)c(=O)c3ccccc23)nnc1SCCCC(=O)Nc1ccc(Cl)cc1Cl	11.2 µM			
CCCOc1ccc(NC(=O)CSc2nnc(Cc3nn(C)c(=O)c4ccccc34)n2C)cc1	> 30 µM			
Cn1c(Cc2nn(C)c(=O)c3ccccc23)nnc1S(=O)(=O)CCCCCCCC(=O)Nc1ccc(Br)cc1Br	1.6 µM			
Cn1c(Cc2nn(C)c(=O)c3ccccc23)nnc1SCC(=O)Nc1cccc(C(=O)O)c1				IC50 [1]: Not Active; IC50 [6]: Not Active

Compound	IC50 ([1]; Homo sapiens, read-out: IC50)	IC50 [2]	IC50 [3]	other results
CC(C)COc1ccc(NC(=O)CCCCCCCSc2nnc(Cc3nn(C)c(=O)c4ccccc34)n2C)cc1	3 µM	0.055 µM	0.058 µM	Kd [5]: 25 µM
COc1ccc(NC(=O)CCCCCCCSc2nnc(Cc3nn(C)c(=O)c4ccccc34)n2C)c(O)c1	1 µM	0.36 µM	0.226 µM	Kd [4]: 12.5 µM; Kd [5]: 21.2 µM
CC(C)Oc1ccc(NC(=O)CCCCCCCSc2nnc(Cc3nn(C)c(=O)c4ccccc34)n2C)cc1	0.6 µM	0.093 µM	0.089 µM	Kd [5]: 20.9 µM
Cn1c(Cc2nn(C)c(=O)c3ccccc23)nnc1SCCCCCCCC(=O)Nc1ccc(Cl)cc1Cl	1.1 µM	0.153 µM	0.16 µM	Kd [4]: 8 µM; Kd [5]: 19.1 µM
Cn1c(Cc2nn(C)c(=O)c3ccccc23)nnc1SCC(=O)Nc1ccc(F)cc1F				IC50 [6]: Not Active
CN(C(=O)CSc1nnc(Cc2nn(C)c(=O)c3ccccc23)n1C)c1ccc(Cl)cc1Cl				IC50 [1]: Not Active
Cn1c(Cc2nn(C)c(=O)c3ccccc23)nnc1SCCCCCCCC(=O)Nc1ccc(O)cc1	> 30 µM			
Cn1c(Cc2nn(C)c(=O)c3ccccc23)nnc1SCCCCCCCC(=O)NC12CC3CC(CC(C3)C1)C2	1.8 µM	0.21 µM	0.152 µM	Kd [5]: 78 µM
CC(C)Oc1ccc(NC(=O)CSc2nnc(Cc3nn(C)c(=O)c4ccccc34)n2C)cc1	> 30 µM			
COc1ccc(NC(=O)CCCCCCCSc2nnc(Cc3nn(C)c(=O)c4ccccc34)n2C)cc1	3.2 µM	0.201 µM	0.204 µM	Kd [5]: 26 µM
Cn1c(Cc2nn(C)c(=O)c3ccccc23)nnc1SCCCCCCCC(=O)Nc1ccccc1O	23 µM			
Cn1c(Cc2nn(C)c(=O)c3ccccc23)nnc1SCCCCCCCCCCC(=O)Nc1ccc(Cl)cc1Cl	4.4 µM	0.142 µM	0.159 µM	
COc1ccc(NC(=O)CSc2nnc(Cc3nn(C)c(=O)c4ccccc34)n2C)cc1				IC50 [1]: Not Active; IC50 [6]: Not Active
Cn1c(Cc2nn(C)c(=O)c3ccccc23)nnc1SCC(=O)Nc1ccc(O)cc1				IC50 [1]: Not Active; IC50 [6]: Not Active
Cn1c(Cc2nn(C)c(=O)c3ccccc23)nnc1SCCCCCCCC(=O)Nc1ccc(F)cc1F	1 µM	0.11 µM	0.076 µM	
Cn1c(Cc2nn(C)c(=O)c3ccccc23)nnc1SCC(=O)Nc1ccc(Cl)cc1Cl	11.6 µM	9.11 µM	14.1 µM	Kd [4]: 10.5 µM; Kd [5]: 48.4 µM
Cc1ccc(NC(=O)CCCCCCCSc2nnc(Cc3nn(C)c(=O)c4ccccc34)n2C)c(Cl)c1	1.7 µM	0.076 µM	0.069 µM	Kd [5]: 24.1 µM
Cn1c(Cc2nn(C)c(=O)c3ccccc23)nnc1SCCCCCCCC(=O)Nc1ccc(O)cc1O	21 µM			
Cn1c(Cc2nn(C)c(=O)c3ccccc23)nnc1SCCCCCCCCCCCCCCCC(=O)Nc1ccc(Cl)cc1Cl	4.6 µM			
Cn1c(Cc2nn(C)c(=O)c3ccccc23)nnc1SCCCCCCCCCC(=O)Nc1ccc(Cl)cc1Cl	1.6 µM			
Cn1c(Cc2nn(C)c(=O)c3ccccc23)nnc1SCCCCCCCC(=O)Nc1ccc(Cl)cc1	0.8 µM			
Cn1c(Cc2nn(C)c(=O)c3ccccc23)nnc1SCC(=O)Nc1ccc(I)cc1				IC50 [1]: Not Active; IC50 [6]: Not Active
Cn1c(Cc2nn(C)c(=O)c3ccccc23)nnc1SCCCCCCCC(=O)Nc1ccc(Br)cc1Br	1.3 µM	0.092 µM	0.083 µM	Kd [4]: 10 µM; Kd [5]: 11.6 µM
